For orientation: EC50 means the concentration at which the effect is half-maximal. Lower therefore signals higher potency in that assay. The CC50 is the concentration that lowers cell viability or growth by half. A higher CC50 goes with lower toxicity to the cells.

Among the data in ChEMBL document CHEMBL1142736, “Synthesis of novel diarylpyrimidine analogues and their antiviral activity against human immunodeficiency virus type 1” (J Med Chem, 2005) are EC50, Selectivity index and CC50 values, retold here.

The test system of series [1] is Human immunodeficiency virus 1. In words: Effective concentration against human immunodeficiency virus type 1 mutated at 100I+103N. It counts as functional, organism-based.
In series [2] the test system is Human immunodeficiency virus 1. In words: Effective concentration for the inhibition of wild type human immunodeficiency virus type 1 LAI strain. It counts as functional, organism-based.
For series [3], the system named is Human immunodeficiency virus 1. In words: Effective concentration against human immunodeficiency virus type 1 mutated at 100I. It counts as functional, organism-based.
Series [4] relates to Human immunodeficiency virus 1. In words: Effective concentration against human immunodeficiency virus type 1 mutated at 103N. It counts as functional, organism-based.
Series [5] deals with Human immunodeficiency virus 1. In words: Effective concentration against human immunodeficiency virus type 1 mutated at 181C. It counts as functional, organism-based.
The test system of series [6] is Human immunodeficiency virus 1. Description: Effective concentration against human immunodeficiency virus type 1 mutated at 188L. The format is functional, organism-based.
In series [7] the test system is Human immunodeficiency virus 1. In words: Effective concentration against human immunodeficiency virus type 1 mutated at 227C. The format is functional, organism-based.
Series [8] concerns Human immunodeficiency virus 1. In words: Effective concentration against human immunodeficiency virus type 1 mutated at 103N+181C. It counts as functional, organism-based.
In series [9] the test system is Human immunodeficiency virus 1. In words: Effective concentration against human immunodeficiency virus type 1 mutated at 227L+106A. The format is functional, organism-based.
The subject of series [10] is Human immunodeficiency virus 1. Description: Ratio of CC50 and EC50 against wild type human immunodeficiency virus type 1 LAI strain. It counts as functional.
A short description of series [11]: Cytotoxic concentration against wild type human immunodeficiency virus type 1 […] strain. The following applies: Human immunodeficiency virus 1. An outline of the steps:
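MT-4 cells, 30,000 cells/well, were mock-infected (virus at 200-250 CCID50/well for the infected wells) and exposed to a range of compound concentrations. Plates were held at 37 °C with 5% CO2.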

Series [12] concerns Human immunodeficiency virus 1. In words: Effective concentration against human immunodeficiency virus type 1 mutated at 103N+181C; ND:Not determined. It counts as functional, organism-based.

On to `Cc1cc(CC(C)C#N)cc(C)c1Nc1ccnc(Nc2ccc(C#N)cc2)n1` (stereo not drawn), for which the 50% effective concentration (EC50) in [1] was determined as 12.5 nM; in series [2], 0.63 nM; in series [3], 1 nM; in [4] it was 0.63 nM; in series [5], 2 nM; in series [6], 50 nM. Besides, the EC50 in series [7] stood at 6.31 nM; in [8], 5 nM; in [9], 3.16 nM. For the same molecule, the Selectivity index in series [10] was found to be 1578. The molecule also came in with a CC50 in series [11] of 1000 nM.

As to `CC(C)Nc1cccnc1N1CCN(C(=O)c2cc3cc(NS(C)(=O)=O)ccc3[nH]2)CC1` [DELAVIRDINE], the EC50 in [2] is 63.1 nM; in series [3] it was 2510 nM; in series [4], 2510 nM; in series [5], 2000 nM; in series [6], 1260 nM; in series [12] it was 20000 nM. The Selectivity index in [10] is above 300. Besides, the CC50 in series [11] is above 20000 nM.

Take `Cc1cc(CCC#N)cc(C)c1Nc1ccnc(Nc2ccc(C#N)cc2)n1`: the EC50 amounted to 31.6 nM in series [1]; 0.63 nM in series [2]; 7.95 nM in series [3]; 0.4 nM in series [4]; 12.5 nM in [5]; 20 nM in series [6]. Besides, the EC50 was found to be 4 nM in series [7], 2.51 nM in [8] and 4 nM in series [9]. In addition, the Selectivity index in series [10] stood at 4782. Further, the CC50 in series [11] came out at 3000 nM.

As to `Cc1cc(CC#N)cc(C)c1Nc1ccnc(Nc2ccc(C#N)cc2)n1`, the EC50 amounted to 0.8 nM in series [2]; 40 nM in [3]; 7.95 nM in series [4]; 25.1 nM in series [5]; 25.1 nM in series [6]; 10 nM in series [7]. In addition, the response in [9] was half-maximal at 125 nM (EC50). Moreover, in series [10], the Selectivity index is given as 12589. This molecule also came in with a CC50 in series [11] of 10000 nM.

Regarding `Cc1cc(/C=C/C#N)cc(C)c1Nc1ccnc(Nc2ccc(C#N)cc2)n1` [RILPIVIRINE], the EC50 in series [1] worked out at 7.95 nM; in [3] it was 0.4 nM; in [4], 0.3 nM; in [5] it was 1.26 nM; in series [6], 2 nM; in [7], 2 nM. Besides, the EC50 in series [8] and in series [9] was 1 nM each time. In series [11], this molecule gave a cytotoxic concentration (CC50) of 30000 nM.

Turning to `Cc1cc(-c2ccc(C#N)o2)cc(C)c1Nc1ccnc(Nc2ccc(C#N)cc2)n1`, the concentration giving a half-maximal response (EC50) in [1] was 500 nM; in series [2], 4 nM; in series [3] it was 31.6 nM; in series [4], 7.95 nM; in [5], 40 nM; in series [6], 31.6 nM. Moreover, the EC50 in series [7] and in series [9] was 31.6 nM each time. Besides, the Selectivity index in series [10] came to 3162. Besides, half-maximal cytotoxicity in [11] (CC50) was put at 10000 nM.

In the case of `C/C(C#N)=C/c1cc(C)c(Nc2ccnc(Nc3ccc(C#N)cc3)n2)c(C)c1`, the EC50 in series [1] was above 10000 nM; in [2], 0.8 nM; in series [3], 31.6 nM; in [4] it was 1 nM; in series [5] it was 4 nM; in [6] it was 31.6 nM. Moreover, the EC50 in [7] was determined as 5 nM; in series [8], 20 nM; in series [9] it was 5 nM. Moreover, the Selectivity index in series [10] amounted to 3750. In [11], this molecule showed a cytotoxic concentration (CC50) of 3000 nM.

Regarding `O=C1Nc2ccc(Cl)cc2[C@@](C#CC2CC2)(C(F)(F)F)O1` [EFAVIRENZ], the concentration giving a half-maximal response (EC50) in [1] is above 10000 nM; in [3] it was 40 nM; in series [4] it was 40 nM; in series [5], 2 nM; in [6], 160 nM; in series [7] it was 160 nM. The EC50 in series [8] stood at 40 nM. This molecule also had a cytotoxic concentration (CC50) in [11] of 10000 nM.

For `Cc1cc(/C(Cl)=C/C#N)cc(C)c1Nc1ccnc(Nc2ccc(C#N)cc2)n1`, the EC50 in series [1] was found to be 31.6 nM; in series [2], 4 nM; in [3], 2.51 nM; in series [4] it was 2 nM; in series [5], 6.31 nM; in series [6], 7.95 nM. The half-maximal effective concentration (EC50) in series [7] came out at 31.6 nM; in series [8], 6.31 nM; in series [9], 7.95 nM. Besides, in series [10], the Selectivity index is reported as 7500. The half-maximal cytotoxic concentration (CC50) in [11] stood at 30000 nM.

`C/C(C#N)=C\c1cc(C)c(Nc2ccnc(Nc3ccc(C#N)cc3)n2)c(C)c1`: the EC50 turned out to be 7.95 nM in series [1]; 0.8 nM in [2]; 0.6 nM in series [3]; 0.6 nM in series [4]; 1.6 nM in series [5]; 3.16 nM in series [6]. Further, the EC50 in series [7] was found to be 2.51 nM; in series [8], 2 nM; in [9] it was 4 nM. In addition, the Selectivity index in series [10] turned out to be 25000. In addition, the midpoint of cytotoxicity in series [11], the CC50, lay at 20000 nM.

Regarding `Cc1cc(/C=C\C#N)cc(C)c1Nc1ccnc(Nc2ccc(C#N)cc2)n1`, the EC50 in [1] was 794 nM; in series [2] it was 0.6 nM; in series [3] it was 6.3 nM; in [4], 1.6 nM; in series [5], 5 nM; in series [6] it was 31 nM. Also, the EC50 in series [7] worked out at 4 nM; in [8], 39.8 nM; in series [9], 4 nM. The CC50 in series [11] was 30000 nM.

In the case of `Cc1cc(/C=C/CC#N)cc(C)c1Nc1ccnc(Nc2ccc(C#N)cc2)n1`, the EC50 in series [1] worked out at 251 nM; in [2] it was 1 nM; in series [3], 40 nM; in series [4], 2.51 nM; in [5], 31.6 nM; in series [6] it was 20 nM. Further, the EC50 came to 40 nM in series [7], 1 nM in series [8] and 50 nM in [9]. Also, in [10], the Selectivity index is on record as 10000. For the same molecule, in series [11], the CC50 was found to be 10000 nM.

Turning to `Cc1cc(/C=C(/C#N)CC#N)cc(C)c1Nc1ccnc(Nc2ccc(C#N)cc2)n1`, the EC50 in series [2] was found to be 0.4 nM; in [3], 31.6 nM; in series [4], 6.31 nM; in series [5] it was 6.31 nM; in series [6] it was 31.6 nM; in series [7], 12.5 nM. Also, the midpoint of the response in series [9], the EC50, lay at 25.1 nM. The Selectivity index in series [10] is listed as 5012. For the same molecule, the half-maximal cytotoxic concentration (CC50) in [11] turned out to be 2000 nM.

On to `C/C(=C\C#N)c1cc(C)c(Nc2ccnc(Nc3ccc(C#N)cc3)n2)c(C)c1`, for which the EC50 in [1] is 2.51 nM; in series [2] it was 1 nM; in [3], 0.8 nM; in series [4], 1 nM; in series [5], 2.51 nM; in series [6] it was 4 nM. In addition, the concentration for a half-maximal effect (EC50) was determined as 5 nM in series [7], 2.51 nM in [8] and 5 nM in series [9]. In series [10], the Selectivity index was determined as 30000. In addition, the CC50 in series [11] is 30000 nM.

With `Cc1ccnc2c1NC(=O)c1cccnc1N2C1CC1` [NEVIRAPINE], the EC50 in series [2] was 39.8 nM; in [3], 316 nM; in series [4], 6310 nM; in [5] it was 10000 nM; in series [6], above 10000 nM; in series [8], above 10000 nM. Besides, the Selectivity index in [10] is reported as above 500. Further, the CC50 in [11] came out at 20000 nM.

In the case of `Cc1cc(COCCC#N)cc(C)c1Nc1ccnc(Nc2ccc(C#N)cc2)n1`, the EC50 in [2] was found to be 0.63 nM; in [3], 25.1 nM; in [4] it was 3.16 nM; in series [5], 31.6 nM; in [6], 40 nM; in series [7], 10 nM. The same molecule gave an EC50 in series [9] of 125 nM. The Selectivity index in [10] was 15873. In series [11], this molecule returned a 50% cytotoxic concentration (CC50) of 10000 nM.

Consider `Cc1cc(C#N)cc(C)c1Nc1ccnc(Nc2ccc(C#N)cc2)n1`, for which the concentration for a half-maximal effect (EC50) in [1] came to 1000 nM; in [2], 0.4 nM; in [3], 31 nM; in series [4] it was 2 nM; in series [5], 6.3 nM; in series [6], 7.9 nM. The values for the half-maximal effective concentration (EC50) in series [7], in [8] and in series [9] were 100 nM, 31 nM and 12.6 nM, respectively. Also, the Selectivity index in series [10] turned out to be 12500. The molecule also showed a CC50 in [11] of 5000 nM.
